In ChEMBL document CHEMBL4715707, “Allosteric Indole Amide Inhibitors of p97: Identification of a Novel Probe of the Ubiquitin Pathway” (ACS Med Chem Lett, 2016):
Converted amounts (≈) assume the structure as drawn. One block for each compound: values may come before it. The source made the active and inactive calls. The calls are words filed in the database; no cut-off is given here.

Tests used:
[1] = target: T1, Transitional endoplasmic reticulum ATPase (Homo sapiens, UniProt P55072); assay: Inhibition of recombinant human full length Avi-tagged p97 (1 to 806 residues) expressed in Escherichia coli Rosetta 2(DE3) using 20 uM ATP as substrate incubated for 90 mins by ADP-glo assay
Method in brief: (§1)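 ADP-Glo luminescent detection of ADP formed by wild-type p97 ATPase. Enzyme was 20 nM WT p97 (indole amide series) or 10 nM (pyridine indole amide series), with ATP at 20 or 100 μM. n is the number of independent replicates, each run in duplicate or triplicate.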
Target sequence in this assay (P55072 whole entry, the tested form may be a part): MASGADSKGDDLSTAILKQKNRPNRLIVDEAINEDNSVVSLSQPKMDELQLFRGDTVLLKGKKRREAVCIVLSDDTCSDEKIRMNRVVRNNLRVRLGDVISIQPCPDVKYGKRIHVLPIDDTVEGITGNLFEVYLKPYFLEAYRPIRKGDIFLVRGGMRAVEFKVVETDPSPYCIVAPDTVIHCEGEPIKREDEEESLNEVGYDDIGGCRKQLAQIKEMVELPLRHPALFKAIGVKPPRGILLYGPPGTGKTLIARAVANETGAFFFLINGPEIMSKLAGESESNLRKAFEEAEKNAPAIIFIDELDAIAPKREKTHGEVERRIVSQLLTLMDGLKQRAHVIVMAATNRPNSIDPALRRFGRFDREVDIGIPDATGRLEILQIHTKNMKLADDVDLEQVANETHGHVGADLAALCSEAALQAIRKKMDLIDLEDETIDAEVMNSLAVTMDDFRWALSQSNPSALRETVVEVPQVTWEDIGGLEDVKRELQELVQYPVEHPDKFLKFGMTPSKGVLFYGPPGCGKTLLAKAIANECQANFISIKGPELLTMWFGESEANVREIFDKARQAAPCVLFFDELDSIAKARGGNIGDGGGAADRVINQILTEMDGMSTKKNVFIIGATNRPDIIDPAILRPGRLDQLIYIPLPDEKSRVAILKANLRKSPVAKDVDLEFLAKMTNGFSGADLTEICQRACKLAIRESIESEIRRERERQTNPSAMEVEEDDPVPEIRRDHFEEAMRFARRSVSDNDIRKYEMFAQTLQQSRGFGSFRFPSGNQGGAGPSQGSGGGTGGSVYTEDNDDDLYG

[2] = target: T1, Transitional endoplasmic reticulum ATPase; assay: Inhibition of recombinant human full length Avi-tagged p97 (1 to 806 residues) expressed in Escherichia coli Rosetta 2(DE3) using 100 uM ATP as substrate incubated for 90 mins by ADP-glo assay; method in brief: as §1
Target sequence in this assay (P55072 whole entry, the tested form may be a part): as above

[3] = Metabolic stability in mouse microsomes assessed as half life; format: ADME, Microsome
[4] = Apparent permeability across apical to basolateral side in MDCK cells; format: ADME, cell-based, Canis lupus familiaris; conditions: dog
Method in brief: (§2)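 Bidirectional permeability measured across MDCK cell monolayers, reported as apparent permeability (Papp) in cm/s for each direction.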

[5] = Apparent permeability across basolateral to apical side in MDCK cells; format: ADME, cell-based, Canis lupus familiaris; conditions: dog; method in brief: as §2
[6] = Aqueous solubility of compound at pH 7; format: physicochemical; conditions: buffer
Method in brief: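 Aqueous solubility determined in PBS at pH 7.4.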

[7] = Metabolic stability in human microsomes assessed as half life; format: ADME, Microsome
[8] = target: T1, Transitional endoplasmic reticulum ATPase; assay: Uncompetitive inhibition of recombinant human full length Avi-tagged p97 (1 to 806 residues) expressed in Escherichia coli Rosetta 2(DE3) using 20 uM ATP as substrate incubated for 90 mins by ADP-glo assay based Michaelis-Menten plot analysis
Method in brief: (§3)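 ATP-dependence of inhibition assessed by determining IC50 at three ATP levels (5, 20 and 100 μM) in the ADP-Glo p97 ATPase assay. Inhibition mode was assigned from the shift in IC50 with increasing ATP.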
Target sequence in this assay (P55072 whole entry, the tested form may be a part): as above

[9] = target: T1, Transitional endoplasmic reticulum ATPase; assay: Competitive inhibition of recombinant human full length Avi-tagged p97 (1 to 806 residues) expressed in Escherichia coli Rosetta 2(DE3) using 20 uM ATP as substrate incubated for 90 mins by ADP-glo assay based Michaelis-Menten plot analysis
Target sequence in this assay (P55072 whole entry, the tested form may be a part): as above

[10] = target: T1, Transitional endoplasmic reticulum ATPase; assay: Binding affinity to recombinant human full length N-terminal Avi-tagged p97 ND1 domain (1 to 458 residues) expressed in Escherichia coli Rosetta 2(DE3) assessed as binding constant by SPR analysis
Target sequence in this assay (P55072 2-806 limits assumed): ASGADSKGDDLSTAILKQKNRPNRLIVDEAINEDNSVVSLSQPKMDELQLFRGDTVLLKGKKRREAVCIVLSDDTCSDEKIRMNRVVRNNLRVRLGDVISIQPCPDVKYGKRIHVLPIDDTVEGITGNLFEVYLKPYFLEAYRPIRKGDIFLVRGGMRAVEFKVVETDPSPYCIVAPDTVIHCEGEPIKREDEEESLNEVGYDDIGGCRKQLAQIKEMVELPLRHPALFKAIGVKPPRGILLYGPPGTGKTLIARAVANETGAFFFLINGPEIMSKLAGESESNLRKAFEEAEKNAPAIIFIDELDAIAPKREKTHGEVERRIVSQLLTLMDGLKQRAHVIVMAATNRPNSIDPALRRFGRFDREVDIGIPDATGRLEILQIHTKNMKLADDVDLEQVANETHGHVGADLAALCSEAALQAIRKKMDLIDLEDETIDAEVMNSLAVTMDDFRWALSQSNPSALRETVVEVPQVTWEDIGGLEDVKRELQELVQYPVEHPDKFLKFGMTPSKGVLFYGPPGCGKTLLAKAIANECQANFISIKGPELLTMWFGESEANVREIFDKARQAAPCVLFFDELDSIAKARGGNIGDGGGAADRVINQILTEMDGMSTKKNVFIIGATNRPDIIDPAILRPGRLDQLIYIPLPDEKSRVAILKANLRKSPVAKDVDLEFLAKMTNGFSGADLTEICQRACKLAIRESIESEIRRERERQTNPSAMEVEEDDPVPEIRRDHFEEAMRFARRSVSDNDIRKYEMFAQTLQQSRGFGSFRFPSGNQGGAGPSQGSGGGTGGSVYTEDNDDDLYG

[11] = target: T1, Transitional endoplasmic reticulum ATPase; assay: Binding affinity to recombinant human full length Avi-tagged p97 (1 to 806 residues) expressed in Escherichia coli Rosetta 2(DE3) assessed as binding constant by SPR analysis
Target sequence in this assay (P55072 2-806 limits assumed): as above

[12] = target: T1, Transitional endoplasmic reticulum ATPase; assay: Binding affinity to recombinant human full length C-terminal Avi-tagged p97 D2 domain (461 to 806 residues) expressed in Escherichia coli Rosetta 2(DE3) assessed as binding constant by SPR analysis
Target sequence in this assay (P55072 2-806 limits assumed): as above

[13] = target: T1, Transitional endoplasmic reticulum ATPase; assay: Inhibition of recombinant human full length Avi-tagged p97 (1 to 806 residues) expressed in Escherichia coli Rosetta 2(DE3) using 5 uM ATP as substrate incubated for 90 mins by ADP-glo assay; method in brief: as §3
Target sequence in this assay (P55072 whole entry, the tested form may be a part): as the sequence (P55072 whole entry, the tested form may be a part) above

Structure (SMILES): CCc1cc2cc(NC(=O)c3nccnc3N)ccc2[nH]1
IC50 [2]: 13 µM

Structure (SMILES): Cc1cc2cc(NC(=O)c3cccnc3N)ccc2[nH]1
half-life [3]: 5 min | Papp A→B [4]: 71 ×10⁻⁶ cm/s | Papp B→A [5]: 46 ×10⁻⁶ cm/s | solubility [6]: 330 µM (≈ 87.9 µg/mL) | IC50 [2]: 0.5 µM | half-life [7]: > 60 min | Ki [8]: 0.74 µM | Ki [9]: 3.5 µM | IC50 [1]: 2.6 µM

Structure (SMILES): Nc1nccnc1C(=O)Nc1ccc2[nH]ccc2c1
IC50 [1]: > 50 µM

Structure (SMILES): Cc1cc2cc(NC(=O)c3nccnc3N)ccc2n1C
IC50 [2]: > 50 µM

Structure (SMILES): Cc1cc2cc(NC(=O)c3nccnc3N)ccc2[nH]1
solubility [6]: 56 µM (≈ 15 µg/mL) | Activity [10]: inactive | Kdiss [11]: 9.1 µM | IC50 [2]: 3.5 µM | Activity [12]: Active | IC50 [13]: 26 µM | IC50 [1]: 11.5 µM

Next, values leading:

IC50 [1]: > 50 µM
Structure (SMILES): Cc1[nH]c2ccc(NC(=O)c3nccnc3N)cc2c1C

IC50 [1]: > 50 µM
Structure (SMILES): Cc1cc2cc(NC(=O)c3cnccn3)ccc2[nH]1

IC50 [1]: > 50 µM
Structure (SMILES): Cc1cc2cc(NC(=O)c3ncccc3N)ccc2[nH]1
